Laboratory results published in paper PMC4110683 (Chemistry and physics of lipids, 2013).
Values after ≈ are worked out from the molar mass of the structure shown. Read-outs that look alike come from different tables or passages of the source.

Experiments:
[1] = test system: Mycobacterium tuberculosis H37Rv; details: ref Morbidoni et al., 2006; cited from earlier work
[2] = test system: L. donovani promastigotes; details: read-out: IC50 L. donovani promastigotes; ref Carballeira et al., 2012; cited from earlier work
hTopIB = molecular target: T1, hTopIB (Homo sapiens, UniProt P11387); details: read-out: hTopIB EC50; relaxation activity; ref Carballeira et al., 2012; cited from earlier work
T1 sequence (P11387 1-765): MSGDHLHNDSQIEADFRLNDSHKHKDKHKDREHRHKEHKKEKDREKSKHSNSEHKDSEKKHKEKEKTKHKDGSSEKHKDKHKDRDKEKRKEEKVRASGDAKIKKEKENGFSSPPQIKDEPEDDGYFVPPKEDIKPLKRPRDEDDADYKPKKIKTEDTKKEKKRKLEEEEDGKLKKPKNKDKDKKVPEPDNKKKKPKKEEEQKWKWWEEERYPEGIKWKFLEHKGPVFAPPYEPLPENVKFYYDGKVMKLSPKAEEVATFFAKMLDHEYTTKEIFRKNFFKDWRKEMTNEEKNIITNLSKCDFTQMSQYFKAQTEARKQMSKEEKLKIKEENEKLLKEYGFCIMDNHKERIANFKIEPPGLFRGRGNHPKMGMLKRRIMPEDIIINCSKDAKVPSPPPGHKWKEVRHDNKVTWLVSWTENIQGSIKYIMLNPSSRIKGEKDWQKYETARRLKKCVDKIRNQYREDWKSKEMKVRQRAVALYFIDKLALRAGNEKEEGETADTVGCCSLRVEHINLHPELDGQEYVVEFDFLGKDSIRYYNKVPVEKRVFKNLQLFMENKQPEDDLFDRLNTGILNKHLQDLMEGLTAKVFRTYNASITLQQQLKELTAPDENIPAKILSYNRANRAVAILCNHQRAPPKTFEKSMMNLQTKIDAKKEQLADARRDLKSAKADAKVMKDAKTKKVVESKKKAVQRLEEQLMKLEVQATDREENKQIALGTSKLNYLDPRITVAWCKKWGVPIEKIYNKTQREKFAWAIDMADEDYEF

caspase-3 = test: Caspase-3 activation in SH-SY5Y cells; type: cell-based, human; details: 40 μM, 48h, in words
[3] = test system: human SH-SY5Y neuroblastoma cell line; test: Cytotoxicity to SH-SY5Y neuroblastoma cells; type: cell-based; details: 120 h, read-out: IC50 SH-SY5Y neuroblastoma cell line
Procedure, shortened: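 Human SH-SY5Y neuroblastoma cells were first differentiated with 15 μM all-trans retinoic acid for 5 d. Test compound was then added to the culture medium, and activity was read by sulforhodamine B (SRB) assay.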

[4] = test system: mouse leukaemic monocyte macrophage cell line (RAW 264.7); test: Cytotoxicity to RAW 264.7 cells; type: cell-based; details: RAW264.7, read-out: IC50 RAW 264.7
PfFabG = PfFabG (Plasmodium falciparum, UniProt Q8I2S7); test: biochemical
LdTopIB = details: read-out: LdTopIB EC50; relaxation activity; ref Carballeira et al., 2012; cited from earlier work
[5] = test system: InhA, the enoyl-ACP reductase; details: in words; ref Morbidoni et al., 2006; cited from earlier work
PfFabI = molecular target: T2, PfFabI (Plasmodium falciparum, UniProt Q9BH77); test: Inhibition of PfFabI; type: biochemical
T2 sequence (Q9BH77 22-432): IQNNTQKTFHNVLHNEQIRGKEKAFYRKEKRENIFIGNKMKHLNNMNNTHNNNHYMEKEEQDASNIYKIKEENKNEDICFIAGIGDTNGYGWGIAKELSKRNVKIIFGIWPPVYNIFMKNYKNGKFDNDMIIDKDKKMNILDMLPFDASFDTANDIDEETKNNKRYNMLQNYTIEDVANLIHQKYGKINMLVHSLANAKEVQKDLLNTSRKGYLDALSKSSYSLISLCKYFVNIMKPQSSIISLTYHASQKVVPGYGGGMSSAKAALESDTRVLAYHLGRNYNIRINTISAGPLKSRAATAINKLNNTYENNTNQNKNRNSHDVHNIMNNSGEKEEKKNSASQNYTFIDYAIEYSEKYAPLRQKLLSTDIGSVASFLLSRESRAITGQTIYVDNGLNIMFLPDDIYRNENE

[6] = test system: human SH-SY5Y neuroblastoma cells; test: LDH release in SH-SY5Y cells; type: cell-based; details: 40 μM, 48h, in words
PfFabZ = molecular target: T3, PfFabZ (Plasmodium falciparum, UniProt Q965D7); test: Inhibition of PfFabZ; type: biochemical
T3 sequence (Q965D7 19-230): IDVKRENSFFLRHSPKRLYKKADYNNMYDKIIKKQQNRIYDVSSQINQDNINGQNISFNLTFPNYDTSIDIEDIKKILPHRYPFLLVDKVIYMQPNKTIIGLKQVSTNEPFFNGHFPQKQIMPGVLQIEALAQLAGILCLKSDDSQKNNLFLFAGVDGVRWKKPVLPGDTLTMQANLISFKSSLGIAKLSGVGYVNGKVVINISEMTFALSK

[7] = test system: BALB/c murine macrophages; details: read-out: Murine macrophages BALB/c IC50; ref Carballeira et al., 2012; cited from earlier work
P. falciparum K1 = test: Toxicity to P. falciparum K1 strain; type: cell-based, Plasmodium falciparum
housefly = details: in words, ref de Renobales et al., 1986; cited from earlier work
M. smegmatis mc^2 155 = details: ref Morbidoni et al., 2006; cited from earlier work
[8] = test system: human colon adenocarcinoma grade II cell line (HT29); test: Cytotoxicity to HT29 cells; type: cell-based; details: HT-29, read-out: IC50 HT29

For `CCCCCCCCCCCCCCCC#CC(=O)O` [2-ODA, 2-octadecynoic acid], the “MIC against Mycobacterium tuberculosis H37Rv” value [1] is given as 20 to 25 µM, the IC50 [2] is given as 11 µM and the EC50 (hTopIB) is given as 34.8 ± 2.3 µM. For the same compound, the Caspase-3 activation (caspase-3) was “did not produce any significant caspase-3 activation”, the IC50 [3] was 26 ± 2 µM and the IC50 [4] was 45.5 ± 3.4 µM. For the same compound, the IC50 (PfFabG) was 2.9 µM, the EC50 (LdTopIB) was 5.3 ± 0.7 µM and the “Inhibition of InhA” value [5] was “able to inhibit”. For the same compound, the IC50 (PfFabI) was 1.1 µM, the LDH release [6] was “significant LDH release” and the IC50 (PfFabZ) was 1 µM. The IC50 [7] was > 100 µM, the IC50 (P. falciparum K1; Plasmodium falciparum, K1, read-out: IC50 P. falciparum K1, Carballeira and Tasdemir, unpublished data) was 20 µM and the IC50 (P. falciparum K1; read-out: IC50 P. falciparum K1, Carballeira and Tasdemir, unpublished data) was 21.7 µM. For the same compound, the “In vivo incorporation of [1-14C]acetate into fatty acids and hydrocarbons” value (housefly) was “inhibited”, the “MIC against M. smegmatis mc^2 155” value (M. smegmatis mc^2 155) was 4 µM (≈ 1.12 µg/mL) and the IC50 [8] was 101.1 ± 0.9 µM.
